In ChEMBL document CHEMBL1156597, “Structure-activity relationship of kahalalide F synthetic analogues” (J Med Chem, 2008):

Key:
LNCaP = assay: Cytotoxicity against human LNcaP cells after 48 hrs by SRB assay; type: functional; details: for CC50: read-out: LC50 (the source's name)
How it was run: (§1)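 Cells grown in RPMI 1640 with 10% FBS and penicillin/streptomycin at 37 °C and 5% CO₂, trypsinized, then seeded at 5 × 10³/well. After 18 h drug-free attachment, samples in DMSO/EtOH/PBS (0.5:0.5:99) were added for 48 h continuous exposure. Cells were fixed with cold TCA (1 h, 4 °C) and stained with SRB (10 min). Tris-solubilized stain read at 490 nm. Triplicate wells, mean ± SD; GI₅₀ derived.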

[1] = Cytotoxicity against human HeLa-APL cells after 48 hrs by SRB assay; type: functional; how it was run: as §1
DU-145 = assay: Cytotoxicity against human DU145 cells after 48 hrs by SRB assay; type: functional, cell-based; details: Homo sapiens, DU-145, 48 h; for CC50: read-out: LC50 (the source's name); how it was run: as §1
PANC-1 = assay: Cytotoxicity against human PANC1 cells after 48 hrs by SRB assay; type: functional; details: PANC-1, 48 h; for CC50: read-out: LC50 (the source's name); how it was run: as §1
HT-29 = assay: Cytotoxicity against human HT29 cells after 48 hrs by SRB assay; type: functional, cell-based; details: Homo sapiens, HT-29, 48 h; for CC50: read-out: LC50 (the source's name); how it was run: as §1
SK-BR-3 = assay: Cytotoxicity against human SKBR3 cells after 48 hrs by SRB assay; type: functional; details: SK-BR-3, 48 h; for GI50: read-out: GI50; for CC50: read-out: LC50 (the source's name); how it was run: as §1
K562 = assay: Cytotoxicity against human K562 cells after 48 hrs by SRB assay; type: functional; details: K562, 48 h; for CC50: read-out: LC50 (the source's name); how it was run: as §1
HeLa = assay: Cytotoxicity against human HeLa cells after 48 hrs by SRB assay; type: functional; details: for CC50: read-out: LC50 (the source's name); how it was run: as §1
[2] = Cytotoxicity against human IGROV-ET cells after 48 hrs by SRB assay; type: functional; details: for CC50: read-out: LC50 (the source's name); how it was run: as §1
SK-MEL-28 = assay: Cytotoxicity against human SK-MEL-28 cells after 48 hrs by SRB assay; type: functional, cell-based; details: Homo sapiens, SK-MEL-28, 48 h; for CC50: read-out: LC50 (the source's name); how it was run: as §1
LoVo = assay: Cytotoxicity against human LoVo cells after 48 hrs by SRB assay; type: functional; details: for CC50: read-out: LC50 (the source's name)
[3] = Cytotoxicity against human IGROV cells after 48 hrs by SRB assay; type: functional; details: for CC50: read-out: LC50 (the source's name); how it was run: as §1
A549 = assay: Cytotoxicity against human A549 cells after 48 hrs by SRB assay; type: functional, cell-based; details: Homo sapiens, A549, 48 h; for GI50: read-out: GI50; how it was run: as §1

SMILES | GI50 (LNCaP) | TGI (LNCaP) | CC50 (LNCaP) | GI50 [1] | LC50 (concentration giving 50% net cell kill) [1] | TGI [1] | GI50 (DU-145; read-out: GI50) | CC50 (DU-145) | CC50 (PANC-1) | CC50 (HT-29) | TGI (SK-BR-3) | GI50 (SK-BR-3) | CC50 (SK-BR-3) | CC50 (K562) | GI50 (HeLa) | TGI (HeLa) | CC50 (HeLa) | GI50 ([2]; read-out: GI50) | CC50 [2] | GI50 (SK-MEL-28; read-out: GI50) | further results
C/C=C1\NC(=O)[C@H](Cc2ccccc2)NC(=O)[C@@H](C(C)C)NC(=O)[C@@H]([C@H](C)CC)NC(=O)[C@H](NC(=O)[C@H](NC(=O)[C@H](CCCN)NC(=O)[C@H]2CCCN2C(=O)[C@H](NC(=O)[C@@H](NC(=O)[C@@H](NC(=O)[C@H](NC(=O)Cc2cc(F)cc(F)c2)C(C)C)[C@@H](C)O)C(C)C)C(C)C)[C@H](C)CC)[C@H](C)OC(=O)[C@H](C(C)C)NC1=O | 1650 nM | 3140 nM | 1490 nM | 2020 nM | 1290 nM | 2960 nM | 1840 nM | 1600 nM | 2460 nM | 556 nM | 1710 nM | 1270 nM | 1490 nM | 2370 nM | 1410 nM | 1350 nM | 1010 nM | 889 nM | 520 nM | 2340 nM | TGI (DU-145): 3690 nM; GI50 [2]: 679 nM; TGI (SK-MEL-28): 2930 nM; CC50 (SK-MEL-28): 1400 nM; GI50 (LoVo): 794 nM; TGI (LoVo): 1480 nM; CC50 (LoVo): 2200 nM; GI50 [3]: 692 nM; GI50 ([3]; read-out: GI50): 1370 nM; CC50 [3]: 426 nM; LC50 (A549): 1120 nM; TGI (A549): 1350 nM; GI50 (A549): 1620 nM
C/C=C1\NC(=O)[C@H](Cc2ccccc2)NC(=O)[C@@H](C(C)C)NC(=O)[C@@H]([C@H](C)CC)NC(=O)[C@H](NC(=O)[C@H](NC(=O)[C@H](CCCN)NC(=O)[C@H]2CCCN2C(=O)[C@H](NC(=O)[C@@H](NC(=O)[C@@H](NC(=O)[C@H](NC(=O)c2ccccc2)C(C)C)[C@@H](C)O)C(C)C)C(C)C)[C@H](C)CC)[C@H](C)OC(=O)[C@H](C(C)C)NC1=O | 1190 nM | 1370 nM | 1540 nM | 1040 nM | 834 nM | 934 nM | 1210 nM | 1040 nM | 2540 nM | 508 nM | 1360 nM | 874 nM | 1390 nM | 2450 nM | 1210 nM | 945 nM | 732 nM | 627 nM | 436 nM | 1120 nM | TGI (DU-145): 1120 nM; GI50 (PANC-1): 5380 nM; TGI (PANC-1): 4940 nM; GI50 (K562): 431 nM; TGI (K562): 1510 nM; GI50 [2]: 521 nM; TGI (SK-MEL-28): 1010 nM; CC50 (SK-MEL-28): 901 nM; GI50 (LoVo): 353 nM; TGI (LoVo): 423 nM; CC50 (LoVo): 573 nM; GI50 [3]: 565 nM; GI50 ([3]; read-out: GI50): 997 nM; CC50 [3]: 3910 nM; LC50 (A549): 1120 nM; TGI (A549): 1220 nM; GI50 (A549): 1320 nM
C/C=C1\NC(=O)[C@H](Cc2ccccc2)NC(=O)[C@@H](C(C)C)NC(=O)[C@@H]([C@H](C)CC)NC(=O)[C@H](NC(=O)[C@H](NC(=O)[C@H](CCCN)NC(=O)[C@H]2CCCN2C(=O)[C@H](NC(=O)[C@@H](NC(=O)[C@@H](NC(=O)[C@@H](Cc2ccccc2)NC(=O)CCCC(C)C)[C@@H](C)O)C(C)C)C(C)C)[C@H](C)CC)[C@H](C)OC(=O)[C@H](C(C)C)NC1=O | 2280 nM | 3130 nM | 1490 nM | 179 nM | 1280 nM | 1700 nM | 3900 nM | 1600 nM | 2450 nM | 5590 nM | 2190 nM | 2340 nM | 1670 nM | 2360 nM | 2210 nM | 2690 nM | 1010 nM | 2240 nM | 680 nM | 2640 nM | TGI (DU-145): 3680 nM; GI50 (PANC-1): 5440 nM; TGI (PANC-1): 4760 nM; GI50 (K562): 3400 nM; TGI (K562): 4680 nM; TGI [2]: 1730 nM; TGI (SK-MEL-28): 2920 nM; CC50 (SK-MEL-28): 1400 nM; GI50 (LoVo): 2620 nM; TGI (LoVo): 2710 nM; CC50 (LoVo): 2800 nM; GI50 [3]: 862 nM; GI50 ([3]; read-out: GI50): 2010 nM; CC50 [3]: 449 nM; LC50 (A549): 1840 nM; TGI (A549): 2750 nM; GI50 (A549): 2650 nM
C/C=C1\NC(=O)[C@H](Cc2ccccc2)NC(=O)[C@@H](C(C)C)NC(=O)[C@@H]([C@H](C)CC)NC(=O)[C@H](NC(=O)[C@H](NC(=O)[C@H](CCCC[N+](C)(C)C)NC(=O)[C@H]2CCCN2C(=O)[C@H](NC(=O)[C@@H](NC(=O)[C@@H](NC(=O)[C@H](NC(=O)CC[C@@H](C)CC)C(C)C)[C@@H](C)O)C(C)C)C(C)C)[C@H](C)CC)[C@H](C)OC(=O)[C@H](C(C)C)NC1=O | 1060 nM | 1060 nM | 1060 nM | 1110 nM | 859 nM | 979 nM | 1020 nM | 880 nM | 2440 nM | 476 nM | 363 nM | 372 nM | 369 nM | 2340 nM | 943 nM | 809 nM | 689 nM | 639 nM | 446 nM | 1110 nM | GI50 (DU-145): 948 nM; GI50 (PANC-1): 4160 nM; TGI (PANC-1): 4730 nM; GI50 (HT-29): 786 nM; TGI (HT-29): 754 nM; GI50 (K562): 1840 nM; TGI (K562): 3310 nM; GI50 [2]: 532 nM; GI50 (SK-MEL-28): 979 nM; CC50 (SK-MEL-28): 863 nM; GI50 (LoVo): 361 nM; TGI (LoVo): 353 nM; CC50 (LoVo): 347 nM; GI50 [3]: 470 nM; GI50 ([3]; read-out: GI50): 612 nM; CC50 [3]: 391 nM; LC50 (A549): 1120 nM; TGI (A549): 1240 nM; GI50 (A549): 1390 nM
